The Ki is a dissociation constant, usually derived from enzyme kinetics or from competition with a known ligand. For orientation: IC50 means the concentration that inhibits the measured activity by half. Higher therefore signals weaker potency in that assay.

The target in experiment [1] is T1, Interstitial collagenase (Homo sapiens, UniProt P03956).
T1 sequence (P03956 whole entry): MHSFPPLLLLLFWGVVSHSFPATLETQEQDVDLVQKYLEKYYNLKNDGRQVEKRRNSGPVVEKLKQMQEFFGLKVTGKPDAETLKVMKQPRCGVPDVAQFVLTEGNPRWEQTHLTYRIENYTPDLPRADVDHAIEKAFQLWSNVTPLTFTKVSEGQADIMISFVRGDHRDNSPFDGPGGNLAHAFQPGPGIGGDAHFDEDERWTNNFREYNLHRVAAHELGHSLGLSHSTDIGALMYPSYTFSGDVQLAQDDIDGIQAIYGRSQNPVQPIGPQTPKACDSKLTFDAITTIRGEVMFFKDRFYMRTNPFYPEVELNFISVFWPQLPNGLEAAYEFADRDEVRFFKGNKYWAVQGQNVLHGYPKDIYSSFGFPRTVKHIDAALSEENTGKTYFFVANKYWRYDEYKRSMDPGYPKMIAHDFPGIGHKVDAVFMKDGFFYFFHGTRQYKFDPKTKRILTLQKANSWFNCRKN
The experiment in a line: Inhibitory activity against matrix metalloprotease-1 (MMP-1)(recombinant human collagenase-1).

Experiment [2] has as its target Disintegrin and metalloproteinase domain-containing protein 17 (Homo sapiens, UniProt P78536). The experiment in a line: Inhibitory activity against tumor necrosis factor alpha converting enzyme (TACE) from human acute monocytic leukemia cell line.
Experiment [3] deals with Stromelysin-1 (Homo sapiens, UniProt P08254). The experiment in a line: Inhibitory activity against matrix metalloprotease-3 (MMP-3)(stromelysin-1). Put shortly: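 Recombinant human MMP-3 activated with 1 mM p-aminophenylmercuric acetate, 1 h, 37 °C. Compound in 50 mM Tris, 150 mM NaCl, 10 mM CaCl2, 0.05% Brij-35, pH 7.5, preincubated with enzyme 10 min at 37 °C. Fluorescence-quenched peptide substrate added, 2 h at 37 °C; Ex/Em 320/405 nm. Ki from percent inhibition and substrate Km.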

Experiment [4] addresses Matrix metalloproteinase-9 (Homo sapiens, UniProt P14780). Put plainly: Inhibitory activity against matrix metalloprotease-9 (MMP-9)(gelatinase-B).
For experiment [5], the target named is T2, Disintegrin and metalloproteinase domain-containing protein 9 (Homo sapiens, UniProt Q13443).
T2 sequence (Q13443 whole entry): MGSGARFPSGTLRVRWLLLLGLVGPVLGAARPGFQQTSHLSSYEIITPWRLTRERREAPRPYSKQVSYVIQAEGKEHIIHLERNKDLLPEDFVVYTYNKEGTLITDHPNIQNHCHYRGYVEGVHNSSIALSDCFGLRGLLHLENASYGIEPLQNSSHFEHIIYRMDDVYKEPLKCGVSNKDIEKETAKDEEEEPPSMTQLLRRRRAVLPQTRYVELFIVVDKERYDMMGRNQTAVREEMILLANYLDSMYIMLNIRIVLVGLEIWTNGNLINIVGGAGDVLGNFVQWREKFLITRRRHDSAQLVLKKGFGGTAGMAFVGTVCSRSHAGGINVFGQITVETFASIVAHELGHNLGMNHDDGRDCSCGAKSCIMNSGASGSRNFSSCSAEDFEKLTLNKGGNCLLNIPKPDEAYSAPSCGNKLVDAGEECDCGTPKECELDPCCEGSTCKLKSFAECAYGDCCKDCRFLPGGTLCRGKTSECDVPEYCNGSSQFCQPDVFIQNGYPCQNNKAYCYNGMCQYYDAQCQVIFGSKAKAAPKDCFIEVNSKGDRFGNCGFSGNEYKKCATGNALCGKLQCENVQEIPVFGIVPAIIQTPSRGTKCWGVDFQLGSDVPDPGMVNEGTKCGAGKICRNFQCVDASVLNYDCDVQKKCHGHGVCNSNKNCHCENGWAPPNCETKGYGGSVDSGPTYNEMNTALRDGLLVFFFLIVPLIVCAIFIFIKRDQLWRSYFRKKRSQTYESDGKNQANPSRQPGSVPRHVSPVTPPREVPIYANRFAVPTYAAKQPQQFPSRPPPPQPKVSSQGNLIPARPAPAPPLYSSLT
The experiment in a line: Inhibition of the heparin binding epidermal growth factor (HB-EGF) release from fibrosarcoma HT1080 transfectants expressing […] (AP) tagged HB-EGF stimulated by 12-O-tetradecanoylphorbol 13-acetate(TPA). The method, boiled down:
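HT-1080 transfectants in MEM/10% FCS seeded at 2 × 10⁵ cells/well, grown 24 h, PBS-washed, preincubated 30 min with compound in MEM containing 1% DMSO. Stimulated with TPA (60 nM) for 60 min. Supernatant heated 10 min at 65 °C to kill endogenous phosphatases, then incubated 2 h with p-nitrophenyl phosphate (1 mg/mL) in 1 M diethanolamine, pH 9.8; A405. IC50 from a concentration series.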

Chain of Stromelysin-1 (P08254 whole entry): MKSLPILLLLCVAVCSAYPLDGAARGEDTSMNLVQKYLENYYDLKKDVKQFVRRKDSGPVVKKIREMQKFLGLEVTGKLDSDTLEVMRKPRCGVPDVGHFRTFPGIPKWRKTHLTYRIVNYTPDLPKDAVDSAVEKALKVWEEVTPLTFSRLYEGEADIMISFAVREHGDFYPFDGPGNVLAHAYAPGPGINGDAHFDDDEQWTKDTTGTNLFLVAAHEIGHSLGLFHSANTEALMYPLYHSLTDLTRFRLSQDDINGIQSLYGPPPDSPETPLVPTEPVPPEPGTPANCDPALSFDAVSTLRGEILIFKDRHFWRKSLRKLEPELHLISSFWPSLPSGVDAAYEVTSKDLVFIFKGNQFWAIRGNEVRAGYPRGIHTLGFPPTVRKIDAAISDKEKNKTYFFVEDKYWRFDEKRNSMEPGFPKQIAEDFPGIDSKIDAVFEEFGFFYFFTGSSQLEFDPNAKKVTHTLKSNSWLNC
Chain of Matrix metalloproteinase-9 (P14780 whole entry, the tested form may be a part): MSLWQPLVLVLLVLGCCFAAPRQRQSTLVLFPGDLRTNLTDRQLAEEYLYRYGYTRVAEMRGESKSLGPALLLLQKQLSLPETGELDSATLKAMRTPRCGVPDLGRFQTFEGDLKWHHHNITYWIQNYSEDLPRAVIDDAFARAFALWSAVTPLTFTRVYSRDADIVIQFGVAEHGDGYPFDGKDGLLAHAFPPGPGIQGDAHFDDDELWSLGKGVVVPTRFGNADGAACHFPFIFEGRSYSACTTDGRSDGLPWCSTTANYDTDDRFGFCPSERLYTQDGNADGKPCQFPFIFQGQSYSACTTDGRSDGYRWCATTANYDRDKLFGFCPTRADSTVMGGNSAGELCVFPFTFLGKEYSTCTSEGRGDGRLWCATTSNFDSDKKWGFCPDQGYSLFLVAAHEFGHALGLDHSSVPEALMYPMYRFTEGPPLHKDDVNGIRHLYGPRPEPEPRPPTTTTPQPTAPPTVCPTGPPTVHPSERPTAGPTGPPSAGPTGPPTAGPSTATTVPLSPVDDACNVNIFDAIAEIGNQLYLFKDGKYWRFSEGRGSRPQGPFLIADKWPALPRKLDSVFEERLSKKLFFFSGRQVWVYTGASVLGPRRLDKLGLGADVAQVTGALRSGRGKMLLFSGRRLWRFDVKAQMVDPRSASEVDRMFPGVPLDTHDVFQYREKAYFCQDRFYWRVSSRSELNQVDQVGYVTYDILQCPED
Chain of Disintegrin and metalloproteinase domain-containing protein 17 (P78536 whole entry, the tested form may be a part): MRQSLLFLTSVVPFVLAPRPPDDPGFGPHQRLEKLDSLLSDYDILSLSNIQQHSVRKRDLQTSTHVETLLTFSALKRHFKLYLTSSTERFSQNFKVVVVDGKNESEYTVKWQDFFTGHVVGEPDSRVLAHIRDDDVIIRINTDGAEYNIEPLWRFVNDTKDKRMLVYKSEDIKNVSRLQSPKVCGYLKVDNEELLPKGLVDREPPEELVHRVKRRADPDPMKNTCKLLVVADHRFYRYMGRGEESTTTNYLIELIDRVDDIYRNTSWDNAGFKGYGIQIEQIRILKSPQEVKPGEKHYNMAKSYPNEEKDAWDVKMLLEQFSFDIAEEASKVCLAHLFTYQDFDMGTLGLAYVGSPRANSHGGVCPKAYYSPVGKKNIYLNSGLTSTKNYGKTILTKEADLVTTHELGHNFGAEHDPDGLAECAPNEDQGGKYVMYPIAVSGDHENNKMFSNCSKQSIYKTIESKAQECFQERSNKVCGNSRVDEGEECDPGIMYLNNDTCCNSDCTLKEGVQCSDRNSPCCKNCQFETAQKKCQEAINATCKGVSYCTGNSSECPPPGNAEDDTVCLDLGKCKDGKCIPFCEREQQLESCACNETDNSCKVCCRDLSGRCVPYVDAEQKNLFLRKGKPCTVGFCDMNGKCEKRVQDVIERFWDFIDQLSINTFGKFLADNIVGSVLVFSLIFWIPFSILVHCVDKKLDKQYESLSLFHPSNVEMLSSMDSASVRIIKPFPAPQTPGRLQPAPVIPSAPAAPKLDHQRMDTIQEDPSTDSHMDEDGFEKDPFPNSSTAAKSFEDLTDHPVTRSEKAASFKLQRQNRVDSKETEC

In the case of `CCOP(=O)(c1ccc(OC)cc1)N1CCN(C(=O)OCc2ccccc2)CC1C(=O)NO` (stereo not given), the Ki amounted to 0.0201 µM in experiment [1], 0.00799 µM in experiment [2], 0.0149 µM in experiment [3] and 0.0052 µM in experiment [4]. In experiment [5], this compound showed an IC50 of 0.43 µM.
`COc1ccc(P(=O)(OCC2CCCCC2)N2Cc3ccccc3CC2C(=O)NO)cc1` (stereo not given): the Ki in experiment [1] was found to be 0.00667 µM; in experiment [2], 0.0155 µM; in experiment [3] it was 0.00243 µM; in experiment [4] it was 0.00456 µM. In experiment [5], this compound returned an IC50 of 1.34 µM.
With `CCOP(=O)(c1ccc(N)cc1)N1Cc2ccccc2CC1C(=O)NO` (stereo not given), the Ki in experiment [1] is 0.0588 µM; in experiment [2], 0.0758 µM; in experiment [3] it was 0.162 µM; in experiment [4], 0.0956 µM. In experiment [5], this compound registered an IC50 of 0.66 µM.
`CCOP(=O)(c1ccc(Oc2ccc(N)cc2)cc1)N1Cc2ccccc2CC1C(=O)NO` (stereo not given): the Ki in experiment [1] turned out to be 0.0065 µM; in experiment [2] it was 0.0217 µM; in experiment [3] it was 0.0005 µM; in experiment [4] it was 0.0001 µM. This compound yielded an IC50 in experiment [5] of 1.67 µM.
For `COc1ccc(P(=O)(OCCc2ccccc2)N2Cc3ccccc3CC2C(=O)NO)cc1` (stereo not given) the same measures were 0.00443 µM, 0.0422 µM, 0.00815 µM, 0.00522 µM and 3.11 µM.
As for `CCOP(=O)(c1ccc(OC)cc1)N1Cc2nccnc2CC1C(=O)NO` (stereo not given), the Ki turned out to be 0.0078 µM in experiment [1], 0.0137 µM in experiment [2], 0.0107 µM in experiment [3] and 0.007 µM in experiment [4]. In experiment [5], this compound displayed an IC50 of 0.56 µM.

These data come from ChEMBL document CHEMBL1135723, “New type of metalloproteinase inhibitor: design and synthesis of new phosphonamide-based hydroxamic acids” (J Med Chem, 2002).
